{"source": "paper PMC5823510", "about": "(Journal of the American Chemical Society, 2018)", "key": {"[1]": {"target": "MTH1 (human MutT Homolog 1) (Homo sapiens, UniProt P36639)", "test": "Enzyme selectivity screen, MTH1", "format": "biochemical", "conditions": "20 μM"}, "[2]": {"target": "OGG1 in HeLa cells (Homo sapiens, UniProt O15527)", "sequence (O15527 whole entry)": "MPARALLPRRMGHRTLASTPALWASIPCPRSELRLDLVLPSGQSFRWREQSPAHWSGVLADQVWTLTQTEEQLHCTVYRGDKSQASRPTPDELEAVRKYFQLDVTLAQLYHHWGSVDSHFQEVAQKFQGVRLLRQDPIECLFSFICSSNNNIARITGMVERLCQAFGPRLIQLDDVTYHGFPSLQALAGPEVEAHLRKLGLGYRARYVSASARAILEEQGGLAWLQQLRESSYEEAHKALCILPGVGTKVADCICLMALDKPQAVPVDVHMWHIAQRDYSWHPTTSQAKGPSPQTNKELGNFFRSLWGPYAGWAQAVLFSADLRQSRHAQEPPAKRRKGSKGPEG", "test": "Detection of 8-OG", "format": "cell-based", "conditions": "0.5 μM, 24 h, LC/MS-MS", "method_in_brief": "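HeLa cells were seeded at 2×10^6 per 10 cm dish in DMEM with 10% FBS and grown 12 h. They were then exposed 24 h at 37 °C to test compound at 5 or 0.5 μM, with compound-containing medium renewed every 6 h. Controls were untreated cells and H2O2 (0.5 mM) plus CrCl3 (0.3 mM). DNA (5 µg) was digested to nucleosides, and 8-oxodG was quantified by LC-MS/MS with 15N-labelled internal standards and normalised to dG.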"}, "[3]": {"system": "HeLa cells", "test": "Toxicity via MTT assay, HeLa", "format": "cell-based, human", "method_in_brief": "(§1)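 HEK293T cells (1.6×10^4/well, pre-grown 30 h) or HeLa cells (1.2×10^4/well, pre-grown 16 h) were cultured in DMEM with 10% FBS. They were exposed 24 h at 37 °C to test compound at 10 nM–100 μM, with 5% DMSO at 100 μM and 1% DMSO otherwise; medium-only and DMSO-matched controls were included. MTT was added at 0.5 mg/mL final, followed by 20 h solubilisation and absorbance reading at 550 and 650 nm.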"}, "[4]": {"system": "Caco-2 (clone C2BBel)", "test": "CACO-2 permeability assay", "format": "in vitro ADME", "conditions": "for Papp avg: average; for Papp R1: replicate R1"}, "[5]": {"system": "dUTPase (deoxyuridine 5′-triphosphate nucleotidohydrolase)", "test": "Enzyme selectivity screen, dUTPase", "format": "biochemical", "conditions": "20 μM"}, "[6]": {"target": "T1, hABH3 (human AlkB Homolog 3) (Homo sapiens, UniProt Q96Q83)", "T1 sequence (Q96Q83 1-286)": "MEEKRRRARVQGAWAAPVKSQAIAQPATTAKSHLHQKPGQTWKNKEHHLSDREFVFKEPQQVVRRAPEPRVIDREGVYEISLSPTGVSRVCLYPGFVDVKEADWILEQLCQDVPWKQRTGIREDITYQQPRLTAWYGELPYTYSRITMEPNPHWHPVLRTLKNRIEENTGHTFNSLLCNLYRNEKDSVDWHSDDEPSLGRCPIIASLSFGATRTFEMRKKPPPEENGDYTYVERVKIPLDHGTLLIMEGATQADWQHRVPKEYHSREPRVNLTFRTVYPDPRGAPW", "test": "Enzyme selectivity screen, hABH3", "format": "biochemical", "conditions": "20 μM"}, "[7]": {"target": "T2, hOGG1 (Homo sapiens, UniProt O15527)", "T2 sequence (O15527 whole entry)": "as the sequence (O15527 whole entry) above", "test": "Michaelis–Menten kinetics of hOGG1 with OGR1 probe", "format": "biochemical", "method_in_brief": "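Recombinant hOGG1 (100 nM) was preincubated 15 min at 37 °C in NEBuffer 4 (pH 7.9) with BSA, without or with test compound (200 nM or 2 μM). OGR1 fluorogenic substrate was added at 0.8–10 μM and fluorescence read at 460 nm (excitation 355 nm). Initial rates over 10 min gave Michaelis–Menten curves and Lineweaver–Burk plots, yielding Km and Vmax; kcat = Vmax/[enzyme].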"}, "[8]": {"target": "OGG1 activity in HeLa cell lysates (Homo sapiens, UniProt O15527)", "sequence (O15527 whole entry)": "as the sequence (O15527 whole entry) above", "test": "Inhibition of OGG1 activity in HeLa cell lysate", "format": "biochemical", "conditions": "0.5 μM, measured at 20 h", "method_in_brief": "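Cells were grown 48 h to confluence in DMEM with 10% FBS. Cytoplasmic fractions came from hypotonic swelling and needle lysis; nucleoplasmic fractions from 0.42 M NaCl extraction. The two were mixed 2:1. Each reaction held 100 ng/µL total protein, 2 µM pOGR1 fluorogenic probe, 10 mM MgCl2 and test compound at 0.5 μM, and ran […] at 37 °C. Fluorescence was read at 460 nm (excitation 355 nm).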"}, "[9]": {"target": "T3, hABH2 (human AlkB Homolog 2) (Homo sapiens, UniProt Q6NS38)", "T3 sequence (Q6NS38 1-261)": "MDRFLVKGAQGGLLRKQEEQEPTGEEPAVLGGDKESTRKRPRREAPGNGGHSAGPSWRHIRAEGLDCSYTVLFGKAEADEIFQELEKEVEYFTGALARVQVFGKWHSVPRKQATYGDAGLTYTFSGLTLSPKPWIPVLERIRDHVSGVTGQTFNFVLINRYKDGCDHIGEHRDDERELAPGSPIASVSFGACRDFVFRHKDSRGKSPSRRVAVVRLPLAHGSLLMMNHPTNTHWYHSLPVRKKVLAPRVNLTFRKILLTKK", "test": "Enzyme selectivity screen, hABH2", "format": "biochemical", "conditions": "20 μM"}, "[10]": {"target": "Recombinant His-tagged OGG1 (Homo sapiens, UniProt O15527)", "sequence (O15527 whole entry)": "as the sequence (O15527 whole entry) above", "test": "Surface plasmon resonance", "format": "binding", "conditions": "Biacore 8K, 1:3 dilution series, highest concentration 4 μM"}, "[11]": {"target": "T4, SMUG1 (single-strand selective monofunctional uracil DNA glycosylase) (Homo sapiens, UniProt Q53HV7)", "T4 sequence (Q53HV7 1-270)": "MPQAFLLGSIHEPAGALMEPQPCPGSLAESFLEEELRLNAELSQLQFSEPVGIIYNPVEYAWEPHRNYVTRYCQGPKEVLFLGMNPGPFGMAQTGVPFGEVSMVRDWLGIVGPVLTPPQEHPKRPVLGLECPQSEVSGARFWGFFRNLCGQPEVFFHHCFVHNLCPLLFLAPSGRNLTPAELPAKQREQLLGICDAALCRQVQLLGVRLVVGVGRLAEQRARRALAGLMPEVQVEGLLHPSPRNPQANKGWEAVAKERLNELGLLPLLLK", "test": "Enzyme selectivity screen, SMUG1", "format": "biochemical", "conditions": "20 μM"}, "[12]": {"system": "HEK293T cells", "test": "Toxicity via MTT assay, HEK293T", "format": "cell-based, human", "method_in_brief": "as §1"}, "[13]": {"target": "T2, hOGG1", "test": "OGG1 inhibitor assay with fluorogenic OGR1 probe", "format": "biochemical"}, "[14]": {"target": "OGG1 activity in MCF-7 cell lysates (Homo sapiens, UniProt O15527)", "sequence (O15527 whole entry)": "as the sequence (O15527 whole entry) above", "test": "Inhibition of OGG1 activity in MCF-7 cell lysate", "format": "biochemical", "conditions": "MCF-7 lysate, 0.5 μM, measured at 20 h"}, "[15]": {"target": "NUDT16 (nucleoside diphosphate-linked moiety X-type motif 16) (Homo sapiens, UniProt Q96DE0)", "sequence (Q96DE0 whole entry, species assumed)": "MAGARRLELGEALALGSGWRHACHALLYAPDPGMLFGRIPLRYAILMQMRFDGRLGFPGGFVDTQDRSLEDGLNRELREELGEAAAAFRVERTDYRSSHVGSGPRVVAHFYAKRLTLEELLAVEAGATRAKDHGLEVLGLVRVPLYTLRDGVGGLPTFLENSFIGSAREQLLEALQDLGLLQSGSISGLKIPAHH", "test": "Enzyme selectivity screen, NUDT16", "format": "biochemical", "conditions": "20 μM"}}, "data": [{"smiles": "NC(=O)c1cccc(-c2ccc(S(=O)(=O)Nc3ccc4c(c3)N(C(=O)C3CC3)CCC4)cc2)c1", "note": "[Compound 41]", "values": [{"measurement": "activity against MTH1", "setting": "[1]", "value": "low or negligible"}, {"measurement": "increase of 8-oxodG levels in DNA relative to mock-treated controls", "setting": "[2]", "value": 25, "unit": "%"}, {"measurement": "toxicity at 10 μM", "setting": "[3]; HeLa (one of two human cell lines), 10 μM", "value": "no toxicity"}, {"measurement": "cytotoxicity (MTT)", "setting": "[3]; HeLa, 10 nM to 10 μM, 24 h", "value": "little or no cytotoxicity"}, {"measurement": "apparent toxicity (MTT)", "setting": "[3]; HeLa, 100 μM, 24 h", "value": "30–50%"}, {"measurement": "recovery", "setting": "[4]; A-to-B", "value": 65, "unit": "%"}, {"measurement": "Papp avg", "setting": "[4]; A-to-B", "value": 12.5, "unit": "×10⁻⁶ cm/s"}, {"measurement": "Papp R1", "setting": "[4]; A-to-B", "value": 14.2, "unit": "×10⁻⁶ cm/s"}, {"measurement": "recovery", "setting": "[4]; B-to-A", "value": 79, "unit": "%"}, {"measurement": "efflux ratio", "setting": "[4]; B-to-A / A-to-B", "value": 6.2}, {"measurement": "Papp avg", "setting": "[4]; B-to-A", "value": 77.4, "unit": "×10⁻⁶ cm/s"}, {"measurement": "Papp R1", "setting": "[4]; B-to-A", "value": 63.5, "unit": "×10⁻⁶ cm/s"}, {"measurement": "activity against dUTPase", "setting": "[5]", "value": "low or negligible"}, {"measurement": "activity against hABH3", "setting": "[6]", "value": "low or negligible"}, {"measurement": "mode of inhibition", "setting": "[7]; Lineweaver–Burk analysis, 200 nM and 2 μM", "value": "competitive inhibitor"}, {"measurement": "kcat", "setting": "[7]; with 200 nM 41", "value": 0.040, "unit": "s⁻¹"}, {"measurement": "kcat", "setting": "[7]; with 2 μM 41", "value": 0.057, "unit": "s⁻¹"}, {"measurement": "inhibition of probe signal", "setting": "[8]", "value": 64, "unit": "%"}, {"measurement": "activity against hABH2", "setting": "[9]", "value": "low or negligible"}, {"measurement": "Kd (1:1 kinetic and steady-state models)", "setting": "[10]", "value": "consistent with IC50 of the biochemical assay"}, {"measurement": "activity against SMUG1", "setting": "[11]", "value": "low or negligible"}, {"measurement": "toxicity at 10 μM", "setting": "[12]; HEK293T (one of two human cell lines), 10 μM", "value": "no toxicity"}, {"measurement": "cytotoxicity (MTT)", "setting": "[12]; HEK293T, 10 nM to 10 μM, 24 h", "value": "little or no cytotoxicity"}, {"measurement": "apparent toxicity (MTT)", "setting": "[12]; HEK293T, 100 μM, 24 h", "value": "30–50%"}, {"measurement": "Enzyme activity, % of control at 2 μM", "setting": "[13]; 2 μM compound, initial rate (first 12 min)", "value": "4.8 % of control"}, {"measurement": "IC50", "setting": "[13]; OGR1 assay, initial rates method", "value": 59, "unit": "nM"}, {"measurement": "Enzyme activity, % of control at 200 μM (third column of Table 5)", "setting": "[13]; head of Table 5 c4 prints 200 μM, initial rate (first 12 min)", "value": "39 ±2.5 % of control"}, {"measurement": "inhibition of probe signal", "setting": "[14]", "value": 95, "unit": "%"}, {"measurement": "activity against NUDT16", "setting": "[15]", "value": "low or negligible"}]}]}
